For experiment [1], the system named is HT-29. Briefly: Antiproliferative activity against human HT-29 cells after 72 hrs by MTS/PMS assay. In kind it is functional, cell-based. The conditions noted are these: HT-29, 72 h. The gist of the method: (§1)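 Cells grown in medium with non-essential amino acids, 2 mM L-glutamine, streptomycin, penicillin and 10% FBS at 37 °C, 5% CO2; seeded 2000/well, attached overnight. Test agent added over a concentration range in DMSO (1% final), 72 h exposure. Viable cells counted by MTS/PMS read-out against 1% DMSO wells as 100% proliferation. IC50 taken as mean ± SD of at least two separate experiments, each in triplicate.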

Experiment [2] concerns A549. As to the kind of experiment: Antiproliferative activity against human A549 cells after 72 hrs by MTS/PMS assay. The class given is functional, cell-based. The conditions noted are these: A549, 72 h. The gist of the method: as §1
Experiment [3] can be described thus: Antiproliferative activity against human PC3MM2 cells after 72 hrs by MTS/PMS assay. In kind it is functional, cell-based. The following applies: PC3MM2, 72 h. The gist of the method:
as §1

Experiment [4] deals with SK-BR-3. Briefly: Antiproliferative activity against human SKBR3 cells after 72 hrs by MTS/PMS assay. The class given is functional, cell-based. The following applies: SK-BR-3, 72 h. In outline: as §1
Experiment [5] deals with MCF7. As to the kind of experiment: Antiproliferative activity against human MCF7 cells after 72 hrs by MTS/PMS assay. The class given is functional, cell-based. The following applies: MCF7, 72 h. In outline: as §1
Experiment [6] deals with T1, Heat shock protein HSP90 (Homo sapiens) (UniProt P07900+P08238). As to the kind of experiment: Inhibition of Hsp90 in human MCF7 cells assessed as induction of Her2 degradation at 0.5 fold IC50 after 24 hrs by Western blot method. The class given is cell-based. The gist of the method:
(§2)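 MCF-7 cells treated 24 h with compound in DMSO (1% final); geldanamycin 500 nM served as positive control and DMSO as vehicle control. Cells harvested in cold PBS and lysed 1 h on ice in RIPA with 1 mM PMSF, 2 mM orthovanadate and protease inhibitors. Lysates clarified 14,000g, 15 min, 4 °C. Protein (20 µg, BCA) resolved under reducing conditions and blotted on PVDF for Her2, Raf and Akt, with actin as loading control. Detection by HRP secondary antibody and chemiluminescence.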
For orientation: Immunoblotting shows a protein as a band on a membrane.

Experiment [7] deals with T1, Heat shock protein HSP90 (Homo sapiens). As to the kind of experiment: Inhibition of Hsp90 in human MCF7 cells assessed as induction of Akt degradation at 0.5 fold IC50 after 24 hrs by Western blot method. The class given is cell-based. The gist of the method:
as §2

Experiment [8] has the same target. Briefly: Inhibition of Hsp90 in human MCF7 cells assessed as induction of Akt degradation at 5 fold IC50 after 24 hrs by Western blot method. In kind it is cell-based. The gist of the method: as §2
Experiment [9] has the same target. As to the kind of experiment: Inhibition of Hsp90 in human MCF7 cells assessed as induction of Her2 degradation at 5 fold IC50 after 24 hrs by Western blot method. The class given is cell-based. In outline: as §2
The target is the same in experiment [10]. Briefly: Inhibition of Hsp90 in human MCF7 cells assessed as induction of Raf degradation at 0.5 fold IC50 after 24 hrs by Western blot method. The class given is cell-based. The gist of the method: as §2
The target is the same in experiment [11]. Briefly: Inhibition of Hsp90 in human MCF7 cells assessed as induction of Raf degradation at 5 fold IC50 after 24 hrs by Western blot method. In kind it is cell-based. The gist of the method:
as §2

Calls of active or inactive are those of the source. No cut-off for these calls is given here.

Consider `Cc1c(OC2CCN(C)CC2)ccc2cc(NC(=O)CCCCCCC(=O)Nc3cc4ccc(OC5CCN(C)CC5)c(C)c4oc3=O)c(=O)oc12`, for which the IC50 is 26.3 µM in [1]; 30.4 µM in [2]; 13.8 µM in experiment [3]; 1.19 µM in experiment [4]; 2.82 µM in [5].
Take `COc1c(O[C@H]2OC(C)(C)[C@@H](OC)[C@H](O)[C@@H]2O)ccc2cc(NC(=O)CC/C=C/CCC(=O)Nc3cc4ccc(O[C@H]5OC(C)(C)[C@@H](OC)[C@H](O)[C@@H]5O)c(OC)c4oc3=O)c(=O)oc12`: the IC50 in experiment [4] was 52 µM; in experiment [5], greater than 100 µM.
With `COc1cc2cc(NC(=O)CC/C=C/CCC(=O)Nc3cc4cc(OC)c(OC5CCN(C)CC5)c(C)c4oc3=O)c(=O)oc2c(C)c1OC1CCN(C)CC1`, the inhibition result in [6], in experiment [7], in experiment [8], in experiment [9], in experiment [10] and in experiment [11] was “Active” throughout. For the same compound, the half-maximal inhibitory concentration (IC50) in experiment [2] turned out to be 1.44 µM; in experiment [3], 4.86 µM; in experiment [4], 1.1 µM; in experiment [5], 1.31 µM.
Regarding `COc1c(OC2CCN(C)CC2)ccc2cc(NC(=O)CC/C=C/CCC(=O)Nc3cc4ccc(OC5CCN(C)CC5)c(OC)c4oc3=O)c(=O)oc12`, the inhibition result in [6], in experiment [7], in [8], in [9], in experiment [10] and in experiment [11] was “inactive” each time. Also, the IC50 is 1.22 µM in experiment [2], 0.06 µM in [3], 2.22 µM in experiment [4] and 1.12 µM in experiment [5].
Turning to `CO[C@H]1[C@H](OC(=O)c2ccc(C)[nH]2)[C@H](O)[C@@H](Oc2ccc3c(O)c(NC(=O)c4c[nH]c(C(=O)Nc5c(O)c6ccc(O[C@H]7OC(C)(C)[C@@H](OC)[C@H](OC(=O)c8ccc(C)[nH]8)[C@@H]7O)c(C)c6oc5=O)c4C)c(=O)oc3c2C)OC1(C)C` [COUMERMYCIN A1], the IC50 in experiment [4] came to 5 µM; in [5], 8.8 µM.
In the case of `CO[C@H]1[C@H](O)[C@H](O)[C@@H](Oc2ccc3cc(NC(=O)C/C=C/CC(=O)Nc4cc5ccc(O[C@H]6OC(C)(C)[C@@H](OC)[C@H](O)[C@@H]6O)c(C)c5oc4=O)c(=O)oc3c2C)OC1(C)C`, the values for the concentration for half-maximal inhibition (IC50) in [4] and in experiment [5] were greater than 100 µM and 53.1 µM, respectively.
For the compound `COc1cc(C(=O)Nc2cc3ccc(O[C@@H]4OC(C)(C)[C@H](OC)[C@@H](O)[C@H]4O)c(C)c3oc2=O)cc(-c2cc(OC)cc(C(=O)Nc3cc4ccc(O[C@@H]5OC(C)(C)[C@H](OC)[C@@H](O)[C@H]5O)c(C)c4oc3=O)c2)c1`, the IC50 in experiment [1] was found to be 11.7 µM; in [2], 28.9 µM; in experiment [3], 12.5 µM; in experiment [4], 1.95 µM; in experiment [5], 1.85 µM.
With `Cc1c(OC2CCN(C)CC2)ccc2cc(NC(=O)CCCCC(=O)Nc3cc4ccc(OC5CCN(C)CC5)c(C)c4oc3=O)c(=O)oc12`, the values for the IC50 in experiment [4] and in experiment [5] were 1.26 µM and 2.46 µM, respectively.
For `COc1cc(C(=O)Nc2cc3ccc(O[C@@H]4OC(C)(C)[C@H](OC)[C@@H](O)[C@H]4O)c(C)c3oc2=O)cc(-c2cc(C(=O)Nc3cc4ccc(O[C@@H]5OC(C)(C)[C@H](OC)[C@@H](O)[C@H]5O)c(C)c4oc3=O)ccc2OC)c1`, in that order: 28.5 µM and 38 µM.
Consider `COc1c(OC2CCN(C)CC2)ccc2cc(NC(=O)CCC/C=C/CCCC(=O)Nc3cc4ccc(OC5CCN(C)CC5)c(OC)c4oc3=O)c(=O)oc12`, for which the inhibition entry in experiment [6], in experiment [7], in experiment [8], in experiment [9], in experiment [10] and in experiment [11] was “Active” in each case. Moreover, the half-maximal inhibitory concentration (IC50) came out at 1.21 µM in [2], 0.05 µM in experiment [3], 0.37 µM in [4] and 0.88 µM in experiment [5].
For `Cc1c(OC2CCN(C)CC2)ccc2cc(NC(=O)CC/C=C\CCC(=O)Nc3cc4ccc(OC5CCN(C)CC5)c(C)c4oc3=O)c(=O)oc12`, the concentration for half-maximal inhibition (IC50) in experiment [2] was 77.6 µM; in experiment [3], 32.9 µM; in experiment [4], greater than 100 µM; in experiment [5] it was 49.9 µM.
As for `COc1cc2cc(NC(=O)CC/C=C/CCC(=O)Nc3cc4cc(OC)c(O[C@H]5OC(C)(C)[C@@H](OC)[C@H](O)[C@@H]5O)c(C)c4oc3=O)c(=O)oc2c(C)c1O[C@H]1OC(C)(C)[C@@H](OC)[C@H](O)[C@@H]1O`, the figures for the half-maximal inhibitory concentration (IC50) in [4] and in experiment [5] were 4.1 µM and 2.61 µM, respectively.
For `CO[C@H]1[C@H](O)[C@H](O)[C@@H](Oc2ccc3cc(NC(=O)CC/C=C/CCC(=O)Nc4cc5ccc(O[C@H]6OC(C)(C)[C@@H](OC)[C@H](O)[C@@H]6O)c(C)c5oc4=O)c(=O)oc3c2C)OC1(C)C`, in that order: 1.5 µM and 3.9 µM.
The like results for `Cc1c(OC2CCN(C)CC2)ccc2cc(NC(=O)CCCC/C=C/CCCCC(=O)Nc3cc4ccc(OC5CCN(C)CC5)c(C)c4oc3=O)c(=O)oc12` were, in that order, 0.51 µM and 0.73 µM.
Take `COc1cc2cc(NC(=O)C/C=C/CC(=O)Nc3cc4cc(OC)c(O[C@H]5OC(C)(C)[C@@H](OC)[C@H](O)[C@@H]5O)c(C)c4oc3=O)c(=O)oc2c(C)c1O[C@H]1OC(C)(C)[C@@H](OC)[C@H](O)[C@@H]1O`: the half-inhibitory concentration (IC50) in experiment [4] came out at 106 µM; in experiment [5] it was 168 µM.
Turning to `COc1cc2cc(NC(=O)C/C=C/CC(=O)Nc3cc4cc(OC)c(OC5CCN(C)CC5)c(C)c4oc3=O)c(=O)oc2c(C)c1OC1CCN(C)CC1`, the inhibition result in experiment [6], in experiment [7], in experiment [8], in experiment [9], in experiment [10] and in experiment [11] was “Active” throughout. In addition, the 50% inhibitory concentration (IC50) was 1.25 µM in [2], 0.17 µM in [3], 0.27 µM in [4] and 0.56 µM in experiment [5].
Regarding `COc1c(O[C@H]2OC(C)(C)[C@@H](OC)[C@H](O)[C@@H]2O)ccc2cc(NC(=O)C/C=C/CC(=O)Nc3cc4ccc(O[C@H]5OC(C)(C)[C@@H](OC)[C@H](O)[C@@H]5O)c(OC)c4oc3=O)c(=O)oc12`, the IC50 in experiment [4] and in experiment [5] was greater than 100 µM in each case.
`COc1ccc(C(=O)Nc2cc3ccc(OC4CCN(C)CC4)c(C)c3oc2=O)cc1-c1cc(C(=O)Nc2cc3ccc(OC4CCN(C)CC4)c(C)c3oc2=O)ccc1OC`: the IC50 came out at 4.98 µM in experiment [4] and 14.2 µM in experiment [5].
For the compound `COc1cc2cc(NC(=O)CCC/C=C/CCCC(=O)Nc3cc4cc(OC)c(OC5CCN(C)CC5)c(C)c4oc3=O)c(=O)oc2c(C)c1OC1CCN(C)CC1`, the inhibition result in experiment [6], in experiment [7], in [8], in experiment [9], in experiment [10] and in experiment [11] was “Active” each time. Besides, the concentration for half-maximal inhibition (IC50) in experiment [2] is 37.7 µM; in experiment [3], 0.38 µM; in [4], 0.22 µM; in experiment [5] it was 0.31 µM.
Regarding `CO[C@@H]1[C@@H](O)[C@@H](O)[C@H](Oc2ccc3cc(NC(=O)c4cccc(-c5cccc(C(=O)Nc6cc7ccc(O[C@@H]8OC(C)(C)[C@H](OC)[C@@H](O)[C@H]8O)c(C)c7oc6=O)c5)c4)c(=O)oc3c2C)OC1(C)C`, the values for the IC50 in experiment [4] and in [5] were 0.86 µM and 1.26 µM, respectively.
In the case of `COc1c(OC2CCN(C)CC2)ccc2cc(NC(=O)C/C=C/CC(=O)Nc3cc4ccc(OC5CCN(C)CC5)c(OC)c4oc3=O)c(=O)oc12`, the inhibition entry in experiment [6], in [7], in experiment [8], in experiment [9], in experiment [10] and in experiment [11] was “Active” throughout. Besides, the IC50 in experiment [3] was 8.63 µM; in [4], 0.71 µM; in experiment [5], 1.46 µM.
As for `COc1ccc(C(=O)Nc2cc3ccc(OC(C)=O)c(C)c3oc2=O)cc1-c1cc(C(=O)Nc2cc3ccc(OC(C)=O)c(C)c3oc2=O)ccc1OC`, the IC50 in experiment [4] was 11.8 µM; in experiment [5] it was greater than 100 µM.
For the compound `COc1ccc(C(=O)Nc2cc3cc(OC)c(O[C@@H]4OC(C)(C)[C@H](OC)[C@@H](O)[C@H]4O)c(C)c3oc2=O)cc1-c1cc(C(=O)Nc2cc3cc(OC)c(O[C@@H]4OC(C)(C)[C@H](OC)[C@@H](O)[C@H]4O)c(C)c3oc2=O)ccc1OC`, the inhibition result in [6], in experiment [7], in experiment [8], in experiment [9], in experiment [10] and in experiment [11] was “Active” throughout. Further, the IC50 turned out to be 0.11 µM in experiment [4] and 0.72 µM in experiment [5].

What is called IC50 is the concentration that inhibits the measured activity by half. High values mean a need for much substance, low ones inhibition by little substance.
